# UPR CHOP act – activators of apoptotic arm of unfolded protein response (CHOP). CHO-CHOP luciferase reporter, UPR activation, luminescence; percent of tunicamycin response over DMSO baseline. activation, % at 10 µM. 330,000 compounds, 0.34% hits. AID 449763;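 active = at 10 µM dose, activation of 40% or more, normalized to positive control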;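 also: 100% = tunicamycin at 10 µg/mL and 0% = DMSO alone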
#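 Assay system: CHO-CHOP cells, stable luciferase reporter of PERK-eIF2a-CHOP signalling / Buffer or medium: F12 plus 10% serum / Compound dosing: one dose, 10 µM in 0.5% DMSO / Times: 6 h compound treatment, 37 °C / Technique: luciferase luminescence / Read-out: % reporter activation, DMSO baseline versus tunicamycin full activation / Benchmarks: tunicamycin and DMSO controls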
# TLR4-MyD88 BLA – blocks binding of human TLR4 to MyD88; 200,000 compounds, 0.18% hits; O00206+Q99836; HeLa CL3-4 TLR4/MyD88 BLA complementation, FRET ratio; AID 861; inhibition, % at 8.4 µM; in the data active = inhibition above about 25%;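 also: 0% = vehicle and 100% = reference inhibitor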
# CHOP inhibitor – inhibitors of CHOP induction in ER stress response | inhibition, % at 10 µM | 220,000 compounds, 3.8% hits | CHO-K1 CHOP-promoter luciferase, tunicamycin-induced, 15-18 h;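 active = compounds that reduced the stress-induced luciferase reporter signal by more than about 70% of percent inhibition, limit read from the data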;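 also: 0% = tunicamycin plus vehicle and 100% = wells without tunicamycin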
# UPR XBP1 act – adaptive UPR (XBP1) activation; activation, % at 20 µM; 330,000 compounds, 0.33% hits; CHO-XBP1 luciferase reporter, IRE1-XBP1 UPR activation, luminescence; percent of tunicamycin response, DMSO as zero;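 active = versus positive control, 20 µM dose yields 30% or more activation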;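 also: 100% = tunicamycin at 10 µg/mL and 0% = DMSO only wells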
#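 assay system = CHO-XBP1 luciferase reporter cells | amount = 1000 cells/well | buffer or medium = F12 plus 10% FBS | compound dosing = single point, 20 µM final compound, 1% DMSO | incubation = 16-18 h cell attachment at 37 °C, then 6 h compound exposure | detection = Steady-Glo luminescence read | controls = tunicamycin 10 µg/mL and vehicle-only wells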
# NOD2-RIPK2 inh – NOD2-RIPK2 protein interaction inhibition. CHO BLA complementation NOD2-RIPK2, CCF4 ratio. inhibition, % at 4.98 µM. AID 624267. 360,000 compounds, 0.38% hits; in the data active = inhibition above about 21%;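 also: 0% = vehicle only and 100% = reference blocker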
# Target sequence (O43353 whole entry, looked up): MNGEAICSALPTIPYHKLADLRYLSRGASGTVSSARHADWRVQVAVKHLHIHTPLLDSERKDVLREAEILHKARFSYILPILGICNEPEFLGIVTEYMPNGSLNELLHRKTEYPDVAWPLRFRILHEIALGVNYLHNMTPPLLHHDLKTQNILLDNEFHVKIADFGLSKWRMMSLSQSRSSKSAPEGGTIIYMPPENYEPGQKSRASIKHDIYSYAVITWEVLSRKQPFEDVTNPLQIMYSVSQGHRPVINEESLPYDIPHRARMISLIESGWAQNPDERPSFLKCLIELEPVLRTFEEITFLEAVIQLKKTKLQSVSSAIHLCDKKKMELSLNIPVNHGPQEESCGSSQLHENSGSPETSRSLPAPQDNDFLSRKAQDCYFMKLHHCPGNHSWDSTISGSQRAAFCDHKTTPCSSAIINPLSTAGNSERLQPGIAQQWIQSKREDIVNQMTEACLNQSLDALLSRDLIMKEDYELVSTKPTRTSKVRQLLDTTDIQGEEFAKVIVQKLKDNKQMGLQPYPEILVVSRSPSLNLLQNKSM
# TLR9-MyD88 block – inhibitors of human TLR9-MyD88 binding; Q9NR96+Q99836; CHO BLA complementation TLR9-MyD88, CCF4 FRET ratio; inhibition, % at 4.98 µM; 340,000 compounds, 0.21% hits; AID 504734;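 active = inhibition above the mean over all tested compounds plus 3 SD, cut at about 21% in these data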;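 also: 0% = DMSO only wells and 100% = clavulanate BLA inhibitor control wells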
# Active calls of the source: *; · = no result given. Only a selection was taken, and hits are over-represented in it overall.
SMILES,UPR CHOP act,TLR4-MyD88 BLA,CHOP inhibitor,UPR XBP1 act,NOD2-RIPK2 inh,TLR9-MyD88 block
CCCCCC(=O)Nc1ccc(C(=O)COC(=O)Cn2cnc3c2c(=O)n(C)c(=O)n3C)cc1,1,·,·,-2,1,-4
CC1=C(C(=O)Nc2ccccc2)C(c2ccc(C)cc2)N=C(Nc2nc3ccccc3o2)N1 (stereo not given),74*,3,88*,16,-9,-13
CCOc1ccc(NC(=O)c2cn(CC(C)C)c(=O)c3c2c2ccccc2n3C)cc1,1,-4,90*,7,1,4
Cc1ccc(C)c(NC(=O)c2ccccc2O)c1,5,11,77*,2,-3,-6
O=C(Nc1ccc(N2CCOCC2)cc1)Nc1ccc(Cl)c(Cl)c1,4,2,79*,3,1,2
COc1ccccc1-c1cnc(C(O)c2ccc(C)cc2C)[nH]1 (stereo not given),·,·,·,·,-4,·
O=C1CCC[C@@H]2C[C@@]3(C[C@@H]4CCN1[C@H]24)Nc1cc(Cl)c(Cl)cc1NC3=NCc1ccccc1,·,·,·,·,-13,-1
CCC1(C(=O)c2ccc(Cl)cc2)C2c3ccccc3OC(=O)C21C(=O)Nc1ccccc1 (stereo not given),1,-2,78*,-3,17,1
COc1ccccc1C(=O)NC(=O)COC(=O)c1cnccn1,·,·,·,·,-9,-1
CCOC(=O)Cc1csc(NC(=O)c2cc3c(s2)CCCC3)n1,0,-7,38,-2,3,-2
CC(=O)N(/N=C/c1cccc(C)c1)c1nc(-c2ccc(Br)cc2)cs1,-1,-4,95*,0,-7,-1
Cc1nc(-c2cccc(NS(=O)(=O)c3ccccc3)c2)cs1,1,4,10,1,-5,-7
CCOC(=O)[C@]12CCC=C1N(Cc1ccco1)C(=O)[C@H](CC(=O)N1CCN(C(=O)C3CC3)CC1)C2,·,·,·,·,-7,·
N#Cc1ccsc1NC(=O)CN1CCN(S(=O)(=O)c2ccc3ccccc3c2)CC1,0,-10,78*,-4,-1,9
CCCCc1nc(Cl)c(C#N)c2c1CCCC2,-3,-15,88*,-1,-5,-4
CCc1ccc(Nc2nnc(SCn3nnc4ccccc4c3=O)s2)cc1,1,-3,82*,-1,4,-6
CCc1ccc(N(CC)C(=O)c2ccc3c(Cl)c4c(nc3c2)CCC4)cc1,1,-6,87*,-1,-10,4
Cc1ccc(N(CC(O)Cn2c3ccccc3c3ccccc32)S(C)(=O)=O)cc1 (stereo not given),1,14,83*,-3,-3,1
CCn1cc(Br)c(-c2nc3ccccc3c(=O)n2N)n1,2,1,90*,1,-4,0
Cc1ccc(-c2cc3ccccc3nc2N2CCOCC2)cc1,-1,-5,72*,-4,-4,·
CCCNC(=O)C1(C)CCN(C(=O)c2ccccc2OC)C1 (stereo not given),·,·,·,·,2,·
CCc1cccc2c1NC1(CCCC1)CC2C (stereo not given),-1,·,91*,-3,-12,6
Cc1ccccc1OCCCCn1cnc2ccccc21,6,0,72*,10,4,-16
CCOC(=O)C1=CCC(c2ccc(CC)cc2)N(S(=O)(=O)c2ccc(C)cc2)C1 (stereo not given),·,·,·,·,-17,·
CN1/C(=C\C(=O)Nc2ccc(Br)cc2)C(C)(C)c2ccccc21,3,6,82*,1,-3,-2
SMILES,UPR CHOP act,TLR4-MyD88 BLA,CHOP inhibitor,UPR XBP1 act,NOD2-RIPK2 inh,TLR9-MyD88 block
COc1ccc(N2C(=O)CSC23CCC(C(C)(C)C)CC3)cc1 (stereo not given),2,2,79*,4,-4,0
O=C(N/N=C\c1cc(Cl)ccc1O)c1ccc(S(=O)(=O)N2CCCCC2)cc1,-2,-11,81*,3,-8,3
CC(=O)c1cccc(NC(=O)C2CCN(S(C)(=O)=O)CC2)c1,-2,5,10,-1,4,-24
Cc1[nH]c2ccccc2c1C(O)CN1CCN(c2cccc(C(F)(F)F)c2)CC1 (stereo not given),0,2,74*,-4,1,-4
Cc1cccc(CN2CCN(C3CN(Cc4cn(Cc5ccc(Cl)cc5)nn4)S(=O)(=O)C3)CC2)c1 (stereo not given),·,·,·,·,-1,·
COCOCCn1cc(CN2CCS(=O)(=O)N(Cc3ccc(-c4ccc(OC)nc4)cc3)C(C(C)C)C2=O)nn1 (stereo not given),·,·,·,·,-4,-1
Clc1ccc2c(-c3ccccc3)nc(-c3cccs3)nc2c1,·,·,·,·,-7,·
Cc1cc(C)c(CN2CCN(C(=O)CC[C@H]3O[C@@H](n4cnc5c(NC(=O)c6ccccc6)ncnc54)[C@H](O)[C@@H]3O)CC2)c(C)c1,·,·,·,·,4,·
CC1(C(=O)NS(=O)(=O)c2ccccc2Cl)CCN1C(=O)C1(c2ccc(Cl)cc2)CC1 (stereo not given),·,·,·,·,9,·
CCCOn1c(OCC(C)C)nc2ccccc2c1=O,0,9,73*,3,-3,-9
CC(C)C[C@H]1CNC(=S)N1CC1CCN(CCCC2CCCC2)CC1,·,·,·,·,3,7
COc1ccc(-c2nc(N)ncc2-c2csc(C)n2)c(O)c1,0,6,73*,0,3,-13
CC1CCC(C(C)C)C(OC(=O)COC(=O)c2ccc(N)cc2)C1 (stereo not given),-1,2,84*,-3,-8,1
CCCCNC(=O)c1ccc(Cc2cn(C)c3ccccc23)nc1,·,·,·,·,-2,·
COC(=O)N=Nc1c(O)[nH]c2ccc(Br)cc12,0,·,7,1,-2,-8
Cc1ccn2c(C(=O)CSc3ccccc3Cl)c(C)nc2c1,4,1,73*,4,6,4
O=C(NCc1cccc(Cl)c1)c1ccc(S(=O)(=O)Nc2cccc(C(F)(F)F)c2)cc1,2,4,90*,-1,-6,-7
COc1ccc(CCNC(=O)c2cc(-c3cc(Cl)cc(Cl)c3)oc2C)cc1,-1,-8,70*,0,1,5
COc1ccc(N2C(=O)CC(c3ccc(OC(C)C)cc3)C2=O)cc1 (stereo not given),-1,·,73*,-3,-11,-4
Nc1c(C(=O)Nc2ccccc2F)sc2nc(-c3ccco3)ccc12,1,14,0,-2,6,18
CCCc1nc2ccccc2c(C(=O)OCC(=O)Nc2ccc(S(=O)(=O)N3CCOCC3)cc2)c1CC,-1,14,12,6,-10,6
COc1ccc(Br)cc1C(=O)N/N=C/c1ccc([N+](=O)[O-])cc1,-1,-12,100*,5,0,-11
